Measurements: ChEMBL document CHEMBL3351518, “Synthesis and antibacterial activity of catecholate-ciprofloxacin conjugates” (Bioorg Med Chem, 2014)
In brackets after ≈: the same amount, converted by molar mass.

What was measured:
Pseudomonas aeruginosa [1] = test: Antimicrobial activity against ciprofloxacin-sensitive Pseudomonas aeruginosa DSM 1117 grown under Mueller-Hinton medium by broth microdilution method; format: functional
How it was run: (§1)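 Overnight cultures at 35 °C in Tryptic Soy Broth were streaked on Tryptic Soy Agar, and inocula were prepared per CLSI. Broth microdilution used two-fold serial dilutions of 0.0625–128 µg/mL from DMSO stocks made with gentle heating (40 °C) and 10 min sonication. Ciprofloxacin served as control in each series. MIC was the highest dilution with clear wells. Media: cation-adjusted Mueller–Hinton, pH 7.3; succinate minimum medium, pH 7.0, without or with 1 µM FeCl3 added.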

Pseudomonas aeruginosa [2] = test: Antimicrobial activity against ciprofloxacin-sensitive Pseudomonas aeruginosa DSM 1117 grown under succinate minimum medium by broth microdilution method; format: functional; how it was run: as §1
Pseudomonas aeruginosa [3] = test: Antimicrobial activity against ciprofloxacin-sensitive Pseudomonas aeruginosa DSM 1117 grown under succinate minimum medium in presence of 1 uM FeCl3 by broth microdilution method; format: functional; how it was run: as §1
Pseudomonas aeruginosa [4] = test: Antimicrobial activity against ciprofloxacin-resistant Pseudomonas aeruginosa AM 85 grown under Mueller-Hinton medium by broth microdilution method; format: functional
How it was run: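 AM 85 is a clinical isolate with efflux-mediated ciprofloxacin resistance. Grown overnight at 35 °C in Tryptic Soy Broth, then streaked on Tryptic Soy Agar. CLSI broth microdilution in cation-adjusted Mueller–Hinton broth, pH 7.3. DMSO stock (40 °C warming, 10 min sonication) diluted two-fold, 0.0625–128. MIC is the highest dilution with clear wells.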

Pseudomonas aeruginosa [5] = test: Antimicrobial activity against ciprofloxacin-resistant Pseudomonas aeruginosa AM 85 grown under succinate minimum medium by broth microdilution method; format: functional
How it was run: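 AM 85 is a clinical isolate with efflux-mediated ciprofloxacin resistance. Overnight growth at 35 °C in Tryptic Soy Broth, then Tryptic Soy Agar plates. CLSI broth microdilution in iron-deprived succinate minimum medium, pH 7.0, with no iron added. Two-fold dilutions (0.0625–128) from a DMSO stock made with 40 °C warming and 10 min sonication. MIC read as the highest dilution with clear wells.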

Pseudomonas aeruginosa [6] = test: Antimicrobial activity against ciprofloxacin-resistant Pseudomonas aeruginosa AM 85 grown under succinate minimum medium in presence of 1 uM FeCl3 by broth microdilution method; format: functional
How it was run: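 Clinical efflux-mediated ciprofloxacin-resistant isolate AM 85, grown overnight at 35 °C in Tryptic Soy Broth and isolated on Tryptic Soy Agar. CLSI broth microdilution in succinate minimum medium, pH 7.0, supplemented with FeCl3 for iron-enriched conditions. Compounds were dissolved in DMSO (40 °C, 10 min sonication) and serially diluted two-fold, 0.0625–128. MIC is the highest dilution with clear wells.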

[7] = Toxicity in human RBC assessed as induction of hemolysis after 1 hr relative to saponin; format: cell-based, Erythrocyte; details: red blood cells (RBC), read-out: Activity
How it was run: (§2)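 Human red blood cells were washed three times in TRIS buffer (10 mmol/l TRIS, 150 mmol/l NaCl, pH 7.4) and suspended at 0.5% (v/v). 15 µL of test or control solution was added to 235 µL suspension, in triplicate, with 1% saponin as 100% hemolysis and DMSO/TRIS as negative controls. Incubation was 1 h at 37 °C. After centrifugation, supernatant OD was read at 405 nm.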

[8] = Toxicity in human RBC assessed as induction of hemolysis at 384 ug/ml after 1 hr relative to saponin; format: cell-based, Erythrocyte; details: red blood cells (RBC), read-out: Activity; how it was run: as §2
[9] = Toxicity in human RBC assessed as induction of hemolysis up to 384 ug/ml after 1 hr relative to saponin; format: cell-based, Erythrocyte; details: red blood cells (RBC), read-out: Activity; how it was run: as §2
[10] = Induction of iron complexation in mixed H2O/DMSO solvent mixture (0.2 mole fraction of DMSO) at 1:3 mixture of […] at 25 degC at 3.0 <pH <4.1 by UV-visible spectrophotometry; format: physicochemical
How it was run: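 UV–visible spectra of 1:3 iron(III):ligand solutions were recorded across pH in H2O/DMSO at 0.2 DMSO mole fraction, 25 °C. pH was adjusted by automatic titrator addition of 0.1 M KOH prepared in the same solvent. The glass electrode was calibrated by titrating 0.1 M HCl with KOH in H2O/DMSO.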

Structure (SMILES) | MIC (Pseudomonas aeruginosa [1]) | MIC (Pseudomonas aeruginosa [2]) | MIC (Pseudomonas aeruginosa [3]) | MIC (Pseudomonas aeruginosa [4]) | MIC (Pseudomonas aeruginosa [5]) | MIC (Pseudomonas aeruginosa [6]) | hemolysis at 1 h [7] | hemolysis at 1 h, 384 ug/ml [8] | hemolysis at 1 h [9] | Activity [10]
O=C(CCN1CCN(c2cc3c(cc2F)c(=O)c(C(=O)O)cn3C2CC2)CC1)OCC(CCCNC(=O)c1cccc(O)c1O)(CCCNC(=O)c1cccc(O)c1O)CCCNC(=O)c1cccc(O)c1O | > 128 mg/L | > 128 mg/L | 64 mg/L | > 128 mg/L | > 128 mg/L | > 128 mg/L | < 10% | – | – | –
O=C(CN1CCN(c2cc3c(cc2F)c(=O)c(C(=O)O)cn3C2CC2)CC1)OCC(CCCNC(=O)c1cccc(O)c1O)(CCCNC(=O)c1cccc(O)c1O)CCCNC(=O)c1cccc(O)c1O | 8 mg/L (≈ 8.02 µM) | 8 mg/L (≈ 8.02 µM) | 4 mg/L | > 128 mg/L | > 128 mg/L | > 128 mg/L | < 10% | – | – | –
O=C(CCCN1CCN(c2cc3c(cc2F)c(=O)c(C(=O)O)cn3C2CC2)CC1)OCC(CCCNC(=O)c1cccc(O)c1O)(CCCNC(=O)c1cccc(O)c1O)CCCNC(=O)c1cccc(O)c1O | 64 mg/L (≈ 62.4 µM) | 64 mg/L (≈ 62.4 µM) | 32 mg/L | > 128 mg/L | > 128 mg/L | > 128 mg/L | < 10% | – | – | –
O=C(NCCCC(CCCNC(=O)c1cccc(O)c1O)(CCCNC(=O)c1cccc(O)c1O)C(=O)N1CCN(c2cc3c(cc2F)c(=O)c(C(=O)O)cn3C2CC2)CC1)c1cccc(O)c1O | > 128 mg/L | > 128 mg/L | > 128 mg/L | > 128 mg/L | > 128 mg/L | > 128 mg/L | – | 40% | – | –
O=C(O)c1cn(C2CC2)c2cc(N3CCN(C(=O)c4cccc(O)c4O)CC3)c(F)cc2c1=O | > 128 mg/L | 32 mg/L (≈ 68.5 µM) | 16 mg/L | > 128 mg/L | 64 mg/L (≈ 137 µM) | 32 mg/L | – | – | < 10% | Active
COC(=O)CN1CCN(c2cc3c(cc2F)c(=O)c(C(=O)O)cn3C2CC2)CC1 | 8 mg/L (≈ 19.8 µM) | 16 mg/L (≈ 39.7 µM) | 16 mg/L | > 128 mg/L | > 128 mg/L | > 128 mg/L | – | – | < 10% | –
O=C(O)CN1CCN(c2cc3c(cc2F)c(=O)c(C(=O)O)cn3C2CC2)CC1 | 0.25 mg/L (≈ 0.642 µM) | 0.125 mg/L (≈ 0.321 µM) | 0.125 mg/L | 16 mg/L (≈ 41.1 µM) | 16 mg/L (≈ 41.1 µM) | 16 mg/L | – | 40% | – | –
O=C(O)c1cn(C2CC2)c2cc(N3CCNCC3)c(F)cc2c1=O [CIPROFLOXACIN] | – | – | – | 16 mg/L (≈ 48.3 µM) | 16 mg/L (≈ 48.3 µM) | 32 mg/L | < 10% | – | – | –
